# Cav32 inh = human Cav3.2 channel inhibition, primary screen; O95180; Cav3.2-expressing cells, Fluo-4 calcium fluorescence FDSS; stronger effect = lower value; B-score at 10 µM; 100,000 compounds, 4% hits;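 active = single-dose well whose peak fluorescence ratio is a statistical outlier from its plate by either plate-standardised score or position-corrected B-score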
# Ecoli WT expand = blocks growth of wild type E. coli BW25113 | OD600 absorbance | growth inhibition, % at 100 µM | 98,000 compounds, 0.15% hits;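 active = growth inhibition above about 50% at one test dose, limit read from the data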;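 also: growth measured after 20 h incubation at 37 °C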
# Pyk2 oligo antag = Pyk2 (human) oligomerization antagonism | Q14289 | 99,000 compounds, 0.83% hits | Q293 cells, Pyk2 FERM NanoBiT luminescence; stronger effect = lower value | z-score (the deposit names both 25 µM and 10 µM);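 active = Z-score of -3 or lower, scaled per plate to the spread of control and sample wells; inactive = z-score above -3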;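 also: negative z-score means lost luminescence so less FERM oligomerization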
# Ecoli tolC = blocks growth of E. coli BW25113 tolC mutant | 65,000 compounds, 2.2% hits | AID 573 | growth inhibition, % at 10 µM (by protocol) | OD615;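 active = growth inhibition at or above a cutoff equal to the mean over every tested compound plus 3 SD, cut at about 60% in these data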;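 also: growth measured after 20 h incubation at 37 °C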
#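 Material: E. coli BW25113 ΔtolC::kan, tolC deletion mutant strain. Measure: percent growth inhibition. Schedule: 37 °C, 20 h exposure. Doses: single-point testing at 10 µM. Signal: A615 absorbance measurement. Buffer or medium: kanamycin-containing LB broth (50 µg/mL).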
# PostGolgi ctrl = growth of the yeast control strain, post-Golgi counter-screen; efflux-deficient yeast background strain, growth absorbance A615, 16 h; inhibition, % at 10 µM; 98,000 compounds, 5% hits
# PostGolgi yeast = growth inhibition of a yeast mutant, post-Golgi transport screen | post-Golgi transport phenotypic cell assay | inhibition, % at 10 µM | 98,000 compounds, 0.9% hits;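 also: yeast cells grown in 1536-well plates; yeast grown about 18 h at 30C before absorbance read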
# Active calls of the source: *; . = no result shown. This is a sample that favours compounds with a hit; in the whole collection about 8.7% have one here. Rule as the data show it, unless noted: active = inhibition above about 30%; inactive = the rest.
SMILES,Cav32 inh,Ecoli WT expand,Pyk2 oligo antag,Ecoli tolC,PostGolgi ctrl,PostGolgi yeast
Cc1nn(Cc2ccc(Cl)cc2)c(C)c1NC(=O)CSc1nc2c(c(C(F)(F)F)n1)CCc1ccccc1-2,-3.9*,4,-0.11,.,-5,2
CCCCCn1c(-c2ccco2)nc2nc3ccccc3nc21,.,6,-1.3,77*,21,-15
CCSc1nc2c(c(=O)n(C)c(=O)n2C)n1Cc1ccc(Cl)cc1,-1.5,.,-0.29,40,.,.
NNS(=O)(=O)c1ccc(Cc2ncc(C(F)(F)F)cc2Cl)s1,-0.29,-2,1,.,5,-5
CC(C)NS(=O)(=O)c1ccc(OCC(=O)Nc2cccc3ccccc23)cc1,-3.6*,-5,0.46,.,23,3
CC(C)NC(=O)COC(=O)c1ccc(Oc2ccccc2)cc1,-0.41,1,1.7,.,-5,-2
COc1cccc(NC(=O)c2nc3ncccn3n2)c1,-0.0098,1,-0.63,-17,0,2
CC(Oc1ccc(Cl)cc1Cl)C(=O)NCCCN(C)C (configuration not stated),1.3,-4,0.61,7,17,-4
CCN(C(=O)CCc1nc(-c2ccc(OC)cc2)no1)c1cc(OC)ccc1OC,-6.5*,-21,-2.1,37,8,3
Cc1ccc(S(=O)(=O)Oc2ccccc2/C=N/NC(=O)c2c(Cl)cnn2C)cc1,-8.9*,.,-1.1,.,.,.
COc1cc(OC)c2c(C)cc(=O)oc2c1C(CCN1CCOCC1)c1ccc(N(C)C)cc1 (configuration not stated),-0.97,.,.,.,.,.
CCOC(=O)c1c(-c2ccccc2)csc1NC(=O)CSc1nnnn1C,-3.7,-14,-2.7,49,38*,3
O=C(O)C1CCCCC1C(=O)Nc1ccccc1F (configuration not stated),0.6,1,-0.03,-9,42*,-12
COc1ccccc1N/C(=N/S(=O)(=O)c1ccc(C)cc1)c1ccc(Cl)cc1,-3.8*,-19,-2.4,.,25,-3
CC(C)CCn1cnc2c(cnn2-c2ccc(Cl)cc2)c1=O,-0.0083,1,2.4,-3,3,-4
O=S(=O)(c1ccc(Br)cc1)N1CCCC1c1nc2ccccc2s1 (configuration not stated),-4.6*,-15,-0.68,.,40*,-7
Cc1nn(Cc2ccc(Cl)cc2)c(C)c1NC(=O)c1noc2c1CCc1ccccc1-2,0.076,-8,.,.,42*,-1
CC(NC(=O)COC(=O)c1cn(-c2ccccc2)nc1-c1cccs1)c1ccccc1 (configuration not stated),-2.6,-15,0.74,.,24,-6
O=C(Nc1nc(-c2ccc(S(=O)(=O)N3CCCCCC3)cc2)cs1)c1cccs1,-1.9,-10,-0.61,6,9,-12
CCCCOC(=O)CSC1=C(C#N)C(c2ccc3c(c2)OCO3)CC(=O)N1 (configuration not stated),-2.3,-8,0.47,9,47*,.
Fc1ccccc1NC(=S)NN(Cc1ccccc1)c1ccccc1,-3.3,1,-1.2,.,16,-6
O=C1S/C(=C/c2ccc(N3CCOCC3)o2)C(=O)N1Cc1c(F)cccc1Cl,0.025,-7,0.29,.,5,5
Cc1cccc2cc(CN(Cc3ccc(F)cc3)C(=O)N(C)C)c3nnnn3c12,-6.1*,-5,-2,3,32*,12
CCC(=O)c1ccc(OCC(O)CN(CCc2ccccc2)Cc2ccccc2)cc1 (configuration not stated),-3.8,-11,-0.26,.,52*,6
COC(=O)[C@@H](NC(=O)NCc1ccccc1Cl)C(C)C,1.3,-5,0.83,-16,5,-4
SMILES,Cav32 inh,Ecoli WT expand,Pyk2 oligo antag,Ecoli tolC,PostGolgi ctrl,PostGolgi yeast
COc1ccc(-n2c(Cc3cccn3C)nnc2SCC(=O)Nc2cccc(C)c2C)cc1,-4*,2,.,24,12,4
O=C(CN1CCC(n2nnc3cc(F)ccc32)CC1)Nc1ccccc1N1CCOCC1,-0.61,2,-0.75,31,11,10
O=C(Nc1ncc(Cc2cccc(Cl)c2Cl)s1)c1ccc([N+](=O)[O-])cc1,-0.95,-12,-1.5,.,17,2
Cc1nc(SCC(=O)O)c2oc3ccccc3c2n1,2.5,-2,1.6,-15,-5,-19
CCOC(=O)C1CCN(CC(O)COc2ccc(C(C)(C)CC)cc2)CC1 (configuration not stated),-1.5,21,-0.33,36,79*,87*
Cc1cc2c(cc1C)CSC(c1ccc(O)cc1)SC2,-0.28,-4,-1.2,.,-3,-8
O=C(c1ccco1)N1CCN(c2ncnc3c2oc2ccccc23)CC1,-0.11,2,0.28,29,2,2
Cc1ccc(S(=O)(=O)Nc2ccc3c(c2)CCC3)cc1,.,.,-1.6,.,.,.
CCCn1nnc(NC(=O)COc2ccc(Cl)cc2)n1,-0.27,23,1.5,-4,6,9
COc1cccc(N2CCN(CC(=O)c3c[nH]c4ccc(OC)cc34)CC2C)c1 (configuration not stated),-1.6,7,0.97,36,10,2
CCCn1c(NCc2cc(C)ccc2O)nc2ccccc21,-7*,12,-1.1,21,2,-12
CCC(C)(C)n1nnnc1C(c1ccncc1)N1CCC(Cc2ccccc2)CC1 (configuration not stated),-3.7*,-3,-3.1*,.,14,2
Cc1cc(NC(=O)c2ccccc2)sc1C,-0.61,54*,0.51,98*,-4,16
O=S(=O)(NCCCCCNS(=O)(=O)c1ccc(F)cc1)c1ccc(F)cc1,-5.8*,2,0.66,2,7,-3
Cc1c(Cc2ccccc2)sc(N)c1C(N)=O,-1.1,7,.,12,38*,0
COc1ccccc1-n1nnnc1SCC(=O)NC1CCCC1,-0.26,-1,-1.2,5,42*,-2
Cc1ccc(-c2nnc(CSc3nnc(COc4ccccc4)n3-c3ccc(C)cc3)o2)cc1,-5.5*,-19,0.84,30,34*,6
CC(C)Oc1ccccc1C1CC(=O)Nc2cc3c(cc21)OCO3 (configuration not stated),-0.17,3,-2.5,10,31*,2
Cc1cc(C)c(C#N)c(SCC(=O)C(C)(C)C)n1,-1.2,10,0.01,.,-2,-20
O=C(O)c1ccc(CSc2nnc(COc3ccc(Cl)cc3Cl)o2)cc1,-9.2*,3,.,57,6,-1
CCOP(=O)(OCC)c1nc(/C=C/c2ccccc2)oc1NCc1ccccc1,.,-6,-1.7,.,4,-10
COC(=O)c1cc(OC)c(OC)cc1NC(=O)CSc1ccccc1,-3.2,-1,-0.69,.,43*,-1
Cn1c(=O)c2c(nc(CN3CCN(c4ccccc4)CC3)n2Cc2c(F)cccc2Cl)n(C)c1=O,-3.7,0,0.06,-9,28,3

# Bioassay records: PubChem, several laboratories
